Assay results as given in the EternaBench riboswitch data.

System: MS2 coat protein
Test: apparent Kd, MS2 coat protein; higher = weaker binding; RNA-MaP array; FMN 200 µM where present
Method in brief: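 Green signal from SNAP-549-labelled MS2 coat protein was normalised to red-channel RNA signal and to the median Fmax of control clusters. The protein was titrated from 0.7 or 1.5 nM, doubling to 3 µM, without and then with constant ligand, over designs transcribed by stalled E. coli RNA polymerase on Illumina sequencing-chip clusters, in 100 mM Tris-HCl pH 7.5, 80 mM KCl, 4 mM MgCl2, BSA, DTT, yeast tRNA and Tween-20. The apparent Kd is the median of filtered per-cluster binding-curve fits.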

[1] = designed as: ON switch for flavin mononucleotide, no ligand
[2] = ligand present: flavin mononucleotide, designed as: ON switch for flavin mononucleotide
[3] = designed as: OFF switch for flavin mononucleotide, no ligand
[4] = ligand present: flavin mononucleotide, designed as: OFF switch for flavin mononucleotide

UUAAUUAUACAAGGAUAUCUAUUGUAGUUUCGACUUACAUGAGGAUCACCCAUGUUAAUAUGUUUAGAGAAGGUGUAUUUUCAG
apparent Kd [1]: 98.3 nM | apparent Kd [2]: 61.1 nM

CAGUACGGAGGAUAUACAUGAGGAUCACCCAUGUGAGAAAUACUAGUGAGGUCGAUUAGUAGAAGGCUGUACUG
apparent Kd [3]: 40.5 nM | apparent Kd [4]: 579 nM

CAAUUGGCACAGAAGGGUGACAUGAGGAUCACCCAUGUAGCGUGGCACUCAGGAGGAACCACGCCACAGGAUAUGUGCCGGCAC
apparent Kd [1]: 88.5 nM | apparent Kd [2]: 86.8 nM

UGCCCAAAUGGGCCGUGGCAGCGUGAGGAUAUGGGUUGGAUACAUGAGGAUCACCCAUGUUCCUCCUAGAAGGCACUUGUAACC
apparent Kd [1]: 183 nM | apparent Kd [2]: 41.5 nM

UGAAGAAAGUAGAAGGUAGUCUUAAAAUAGGACUAAGGAUAUACAUGAGGAUCACCCAUGUACUCCUUUAAUAUCUUUGAAAUA
apparent Kd [3]: 5.5 nM | apparent Kd [4]: 5.42 nM

CCAAUAAGCCAAGGAUAUCAGCCGGGUACGAGGUGAGAAGGUGGCCGAGGGAAUUACGGACAUGAGGAUCACCCAUGUACCCGU
apparent Kd [1]: 4.98 nM | apparent Kd [2]: 4.21 nM

GCUGACGAUGUAGGAUAUCUCGACGAUAAGUCGAGAGAAGGACAUGAGGAUCACCCAUGUAACUCAACGUCAGCGAGGAAACUC
apparent Kd [3]: 17.8 nM | apparent Kd [4]: 20.6 nM

GGUAAACAUGAGGAUCACCCAUGUAAUAAUAUGGGAGGAUAUGGGAAUUAAUUAAUUAAACCAGAAGGCCUAAUUG
apparent Kd [1]: 216 nM | apparent Kd [2]: 25.6 nM

UAUUUAAUCAUAGGAUAUAGUGUGAAAUUUGGACUAGAAGGAUGUAACAUGAGGAUCACCCAUGUGGUAAGUGGGACACAGUGA
apparent Kd [1]: 106 nM | apparent Kd [2]: 177 nM

GAGCUAUGAGGAUAUGCAUAUAUACGGAUUCGUGUGGUACUACAUGAGGAUCACCCAUGUAGAAGGCGUGGCUG
apparent Kd [3]: 19 nM | apparent Kd [4]: 20.8 nM

UUUUUGUCAGAGGAUAUCAUAGUCAGUUUUAAGUGAGAAGGUUGAACAUGAGGAUCACCCAUGUGACCUUGGUG
apparent Kd [3]: 23.6 nM | apparent Kd [4]: 21.6 nM

AAAUAACCUAGCAAAAUUUCCUAACAUGAGGAUCACCCAUGUAGAAGGCUGUCCUAAAAUAGGACAGAGGAUAUACGUGCUAGG
apparent Kd [3]: 5.01 nM | apparent Kd [4]: 7 nM

CUCAAACAUGAGGAUCACCCAUGUGUUGUCAUGGGAGGAUAUCCCAGUUCGUUGUAGUCGGGAGAAGGCCUAUGUC
apparent Kd [1]: 67.4 nM | apparent Kd [2]: 28.6 nM

AGAUGGCGAGGAUAUACAUGAGGAUCACCCAUGUGAAGAUAAAUAGUGAGGAAGAAAAGUAGAAGGCGCUGUCA
apparent Kd [3]: 77.5 nM | apparent Kd [4]: 447 nM

GCCGAUUAAGUGAGGAUAUACCUAUGGAUACAUAGGUAGAAGGCACAUGAGGAUCACCCAUGUUCCUCAACGGC
apparent Kd [3]: 15.6 nM | apparent Kd [4]: 87.8 nM

AAGUCCAGAGGAUAUCAGACGCGGCACAUGAGGAUCACCCAUGUAUUCCCGUCUGCCGACUGAGAAGGUUGGAAAG
apparent Kd [3]: 12 nM | apparent Kd [4]: 17.8 nM

UGUGCGUUGAUCUUCGAUCGUUGUACAUGAGGAUCACCCAUGUAGGAUAUUCUAAGACGCAGAUAGGAGAAGGACAUUGGUUUU
apparent Kd [3]: 10.1 nM | apparent Kd [4]: 17.6 nM

AAUUUACAGCUAGGAUAUACAUGAGGAUCACCCAUGUGACGAUCGGAUCUUAUGAUCGUGUCCGUGUAGAAGGAGCAAAUAAGA
apparent Kd [3]: 8.15 nM | apparent Kd [4]: 10 nM

GCUUGUGAAGGAUAUACUGGAGGCGUGCGAUAGAAGCACGCACAUGAGGAUCACCCAUGUAGAAGGUCAGGCGU
apparent Kd [3]: 36.9 nM | apparent Kd [4]: 44.5 nM

AAAAAGUGAGGAUAUACAUGAGAAAAAAAAAUGUAAAAAAAACAUGAGGAUCACCCAUGUAGAAGGCACAAAAA
apparent Kd [3]: 49.7 nM | apparent Kd [4]: 82.7 nM

CGUCGCUGUCGAGAGGAUAUGCGGUGAUGGACAUGAGGAUCACCCAUGUUAGCGAUAGUAUCACGGUAGAAGGCUCUUACGACUG
apparent Kd [1]: 32.9 nM | apparent Kd [2]: 25.3 nM

AGUCAGACAGGAUAUACGUGGAUGGAACACUUAUUUCCACUACAUGAGGAUCACCCAUGUAGAAGGGUCUGACA
apparent Kd [3]: 18.8 nM | apparent Kd [4]: 19.7 nM

UACAUUACUGAGAAGGGAUACAUAUAAUUUUAGUCAGGAUAUCGAUACAGUGCAGCAUGAGGACAUGAGGAUCACCCAUGUAUU
apparent Kd [1]: 24.4 nM | apparent Kd [2]: 19.5 nM

UGGGUAAGUGUAGGAUAUUUAUAUUAAUAGUAUGGAGAAGGACAUGAGGAUCACCCAUGUACAGGGAGUUACCCAUUUCCUCUC
apparent Kd [3]: 778 nM | apparent Kd [4]: 1200 nM

UGACGAGUAGGAUAUUGGACUUGCGACAUGAGGAUCACCCAUGUGACGUCAACGUGGCACCAAGAAGGGCUACGUC
apparent Kd [3]: 68.1 nM | apparent Kd [4]: 46.9 nM

AGCUAGUCAGGAUAUACGAACAUGUCGCCCGACGUGAAGGGACAUGAGGAUCACCCAUGUAGAAGGGACUAGCA
apparent Kd [3]: 135 nM | apparent Kd [4]: 348 nM

GCACAUGGCAUAGGAUAUAGAACUAUACUUUAUAUAGGUAGUUACACUUAACUAGAAGGAUGAUACAUGAGGAUCACCCAUGUA
apparent Kd [1]: 16.8 nM | apparent Kd [2]: 14.5 nM

AGUCAGAGCAGAGGAUAUAUACAUGAGGAUCACCCAUGUGACUGCCUAUGCUAGAAAUAGUAUGUAUAGAAGGCUGCUCUGACA
apparent Kd [3]: 752 nM | apparent Kd [4]: 483 nM
